# How the values were obtained:
# [1] = system: MMD gene expression in peripheral blood; experiment: Phase 1 study: MMD gene expression in peripheral blood; format: in vivo, human; conditions: dose expansion, 60 mg once per week
# [2] = system: progastrin‐releasing peptide [pro‐GRP]; experiment: Phase 1 study: serum progastrin-releasing peptide; format: in vivo, human; conditions: dose expansion, NENs
# [3] = Phase 1 study: plasma pharmacokinetics, noncompartmental analysis; format: in vivo, human
# [4] = system: advanced or unresectable solid tumors, including NENs and R/R NHL; experiment: Phase 1 study CC-90011-ST-001: efficacy; format: in vivo, human
# How it was run: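 Phase 1 open-label multicenter study; adults with advanced NENs or R/R NHL. Test compound given orally once weekly in 28-day cycles (expansion: 60 mg); reductions and interruptions of up to 4 weeks allowed. Investigator-assessed response: RECIST 1.1 (solid tumors), IWG (NHL), PCWG3 (neuroendocrine prostate); FDG PET or PET/CT confirmed CR in FDG-avid tumors. Two-sided 95% Clopper–Pearson CIs; Kaplan–Meier medians.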
# [5] = system: solid tumor cell lines, including small cell lung cancer, and acute myeloid leukemia cell lines; conditions: solid tumor cell lines incl. SCLC, and AML cell lines; cited from earlier work
# [6] = system: patient‐derived xenograft models; conditions: cited from earlier work
smiles,measurement,setting,value
COc1ccc(-c2c(-c3ccc(C#N)c(F)c3)nc(N3CCC(N)CC3)n(C)c2=O)cc1F [CC‐90011],downregulation in MMD gene expression in the peripheral blood,[1],≥ 50%
same,patients in whom pro-GRP levels decreased,[2],15 of 16
same,patients with a pro-GRP decrease >30%,[2],11 of 16
same,accumulation with repeat dosing based on the AUC,"[3]; dose expansion, 60 mg once per week",Negligible accumulation
same,"time of peak CC-90011 concentration after treatment, approximate median","[3]; dose expansion, NEN, n = 16, 60 mg once per week",~4 h
same,terminal half-life,[3]; in words,long terminal half‐life
same,Best overall response: CR,"[4]; dose escalation, n = 50",1 (2.0) no. (%)
same,Best overall response: NE,"[4]; dose escalation, n = 50",4 (8.0) no. (%)
same,Best overall response: PD,"[4]; dose escalation, n = 50",22 (44.0) no. (%)
same,Best overall response: PR,"[4]; dose escalation, n = 50",1 (2.0) no. (%)
same,Best overall response: SD,"[4]; dose escalation, n = 50",22 (44.0) no. (%)
same,Best overall response: SD ≥4 months,"[4]; dose escalation, n = 50",8 (16.0) no. (%)
same,CBR [95% CI],"[4]; dose escalation, n = 50",20 [10.0–33.7] %
same,ORR [95% CI],"[4]; dose escalation, n = 50",4 [0.5–13.7] %
same,mOS [95% CI],"[4]; dose escalation, n = 50",7.8 [6.1–20.1] months
same,mPFS [95% CI],"[4]; dose escalation, n = 50",3.4 [1.7–3.7] months
same,patients with NENs with SD lasting ≥6 months / >6 months,"[4]; dose escalation, grade ≥2 NENs",seven
same,treatment cycle in which the patient with CR was still ongoing,"[4]; dose escalation, one patient with R/R MZL, as of April 2022",58 cycle
same,patients with bronchial NENs with SD after nine or more cycles,[4]; dose expansion,three
same,Best overall response: CR,"[4]; dose expansion, n=19",0 (0.0) no. (%)
same,Best overall response: NE,"[4]; dose expansion, n=19",2 (11.0) no. (%)
same,Best overall response: PD,"[4]; dose expansion, n=19",7 (37.0) no. (%)
same,Best overall response: PR,"[4]; dose expansion, n=19",0 (0.0) no. (%)
same,CBR [95% CI],"[4]; dose expansion, n=19",37 [16.3–61.6] %
same,ORR [95% CI],"[4]; dose expansion, n=19",0 [0.0–17.6] %
same,mOS [95% CI],"[4]; dose expansion, n=19","15.6 [7.0, NE] months"
same,mPFS [95% CI],"[4]; dose expansion, n=19",1.8 [1.1–5.4] months
same,treatment cycle in which the patient with SD was still ongoing,"[4]; dose expansion, one patient with bronchial NENs, as of April 2022",46 cycle
same,median PFS,[4]; patients with bronchial NENs,4.6 months
same,antiproliferative activity in vitro,[5],has antiproliferative activity in various solid tumor cell lines in vitro
same,antiproliferative activity in patient-derived xenograft models,[6],demonstrated antiproliferative activity
